Experimental findings from ChEMBL document CHEMBL1139212, “Indole alkaloids from three species of the Ervatamia genus: E. officinalis, E. divaricata, and E. divaricata Gouyahua” (J Nat Prod, 2007) are described below.

In test [1] the test system is P388. The experiment in a line: Cytotoxicity against murine P388 cells by MTT method. The class given is functional, cell-based. Conditions: Mus musculus. Put shortly: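 In vitro growth inhibition of P-388 murine leukemia cells, read by MTT reduction; pseudolaric acid B served as positive control.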
(Formazan colour is commonly taken as a measure of viable cells.)

Test [2] deals with A549. The experiment in a line: Cytotoxicity against human A549 cells by SRB method. Format: functional, cell-based. Put shortly:
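In vitro growth inhibition of A-549 human lung carcinoma cells, read by sulforhodamine B staining; pseudolaric acid B served as positive control.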
A general note: The SRB assay estimates cell density from bound dye.

As a reminder, the IC50 is the concentration needed to halve the response being measured. Lower therefore signals higher potency.

The structures appear in SMILES notation.

Take `CC[C@H]1C[C@@H]2C[C@H]3c4[nH]c5cc([C@@H]6C[C@H]7C(C(=O)OC)[C@@H](Cc8c6[nH]c6ccccc86)N(C)C[C@H]7CC)c(OC)cc5c4CCN(C2)[C@@H]13` (stereo partly specified): the IC50 turned out to be 840 nM in test [1] and 1100 nM in test [2].

Turning to `C/C=C1/CN(C)[C@@H]2Cc3c([nH]c4ccccc34)[C@H](c3cc4[nH]c5c(c4cc3OC)CCN3C[C@@H]4C[C@H](CC)[C@H]3[C@H]5C4)C[C@H]1C2C(=O)OC` (stereo partly specified), the results for the IC50 in test [1] and in test [2] were 110 nM and 520 nM, respectively.

As to `CC[C@H]1C[C@@H]2C[C@H]3c4[nH]c5cc([C@@H]6C[C@H]7C(C(=O)OC)[C@@H](Cc8c6[nH]c6ccccc86)N(C)C[C@H]7CC)ccc5c4CCN(C2)[C@@H]13` (stereo partly specified), the IC50 was 430 nM in test [1] and 260 nM in test [2].

For `CC[C@@]12C=CCN3CC[C@]4(C(=C(C(=O)OC)C1)Nc1cc5c(cc14)[C@H]1[C@@H](O5)[C@H](O)[C@]4(CC)CC(C(=O)OC)=C5Nc6c(cc(O)c(OC)c6OC)[C@@]56CCN1[C@H]46)[C@H]32` [CONOPHYLLIDINE], the 50% inhibitory concentration (IC50) in test [1] worked out at 25 nM; in test [2], 44 nM.

Consider `CC[C@H]1C[C@H]2CN3CCc4c([nH]c5cc([C@@H]6C[C@H]7C(C(=O)OC)[C@@H](Cc8c6[nH]c6ccccc86)N(C)C[C@H]7CC)c(OC)cc45)[C@](C(=O)OC)(C2)[C@H]13` (stereo partly specified) [ERVADIVARICATINE B], for which the concentration for half-maximal inhibition (IC50) worked out at 360 nM in test [1] and 430 nM in test [2].

`COC(=O)C1=CC[C@@]23CC[C@@H]([C@@](C)(/C=C/C=C(\C)C(=O)O)OC2=O)[C@@]3(OC(C)=O)CC1` [PSEUDOLARIC ACID B]: in test [1], the midpoint of inhibition, the IC50, lay at 3700 nM. This lies in the single-digit micromolar range.
